Test results from ChEMBL document CHEMBL1123737, “Synthesis, absolute configuration, and antibacterial activity of 6,7-dihydro-5,8-dimethyl-9-fluoro-1-oxo-1H,5H- benzo[ij]quinolizine-2-carboxylic acid” (1987).
Converted amounts (≈) assume the structure as drawn.

Tests used:
[1] = tested on: Haemophilus influenzae; experiment: In vitro antibacterial activity against Haemophilus influenzae ATCC 9333; type: functional
Procedure, shortened: (§1)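 Agar dilution MIC. DMSO stocks at 5 mg/mL were serially 2-fold diluted in nutrient broth and mixed into Mueller-Hinton agar, with 5% defibrinated rabbit blood for hemophilic bacteria. Final range was 12.5 to 0.006 µg/mL. Overnight growth was suspended in saline to McFarland 6 (2 × 10^6/mL) and Steers-replicated. Plates were incubated 30 h at 37 °C; MIC was the lowest concentration preventing visible growth.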

[2] = tested on: Escherichia coli; experiment: In vitro antibacterial activity against Escherichia coli ATCC 15221; type: functional; procedure, shortened: as §1
[3] = In vitro antibacterial activity against Salmonella typhi-CDC M4694; type: functional, salmonella typhosa
Procedure, shortened: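 Agar dilution MIC: compounds dissolved in DMSO (5 mg/mL stock), 2-fold serial dilutions in nutrient broth, mixed into Mueller-Hinton agar; series 12.5 down to 0.006 μg/mL. Overnight culture suspended in saline to McFarland 6 (2 × 10^6/mL), spotted with Steers replicator. Incubated 37 °C for 30 h; MIC = lowest concentration preventing visible growth.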

[4] = tested on: Bordetella pertussis; experiment: In vitro antibacterial activity against Bordetella pertussis ATCC 10380; type: functional
Procedure, shortened: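 Agar dilution on Mueller-Hinton agar with drug from 5 mg/mL DMSO stocks, 2-fold diluted through nutrient broth to 12.5–0.006 µg/mL. Inoculum was applied by Steers replicator. MIC was read as the lowest concentration with no visible growth.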

[5] = tested on: Streptococcus pyogenes; experiment: In vitro antibacterial activity against Streptococcus pyogenes ATCC 1961-1; type: functional; procedure, shortened: as §1
[6] = tested on: Proteus mirabilis; experiment: In vitro antibacterial activity against Proteus mirabilis-R 119; type: functional; procedure, shortened: as §1
[7] = tested on: Staphylococcus epidermidis; experiment: In vitro antibacterial activity against Staphylococcus epidermidis ATCC 12228; type: functional; procedure, shortened: as §1
[8] = In vitro antibacterial activity against Pseudomonas cepacia ATCC 25608; type: functional; conditions: Burkholderia cepacia; procedure, shortened: as §1
[9] = tested on: Enterococcus faecalis; experiment: In vitro antibacterial activity against Streptococcus Streptococcus faecalis ATCC 10741; type: functional; procedure, shortened: as §1
[10] = tested on: Pseudomonas aeruginosa; experiment: In vitro antibacterial activity against Pseudomonas aeruginosa ATCC 15422; type: functional; procedure, shortened: as §1
[11] = tested on: Staphylococcus aureus; experiment: In vitro antibacterial activity against Staphylococcus aureus ATCC 6538-P; type: functional; procedure, shortened: as §1
[12] = tested on: Enterobacter cloacae; experiment: In vitro antibacterial activity against Enterobacter cloacae ATCC 23355; type: functional; procedure, shortened: as §1
[13] = tested on: Serratia marcescens; experiment: In vitro antibacterial activity against Serratia marcescens ATCC 8100; type: functional; procedure, shortened: as §1
[14] = tested on: Klebsiella pneumoniae; experiment: In vitro antibacterial activity against Klebsiella pneumoniae ATCC 23357; type: functional; procedure, shortened: as §1
[15] = tested on: Enterococcus faecalis; experiment: In vitro antibacterial activity against Streptococcus faecalis ATCC 10741; type: functional; procedure, shortened: as §1

## Cc1c(F)cc2c(=O)c(C(=O)O)cn3c2c1CCC3
[1]
  MIC: 0.1 µg/mL (≈ 0.383 µM)
[2]
  MIC: 0.8 µg/mL (≈ 3.06 µM)
[3]
  MIC: 0.4 µg/mL (≈ 1.53 µM)
[4]
  MIC: 0.8 µg/mL (≈ 3.06 µM)
[5]
  MIC: 12.5 µg/mL (≈ 47.8 µM)
[6]
  MIC: 1.6 µg/mL (≈ 6.12 µM)
[7]
  MIC: 1.6 µg/mL (≈ 6.12 µM)
[8]
  MIC: 6.2 µg/mL (≈ 23.7 µM)
[9]
  MIC: 12.5 µg/mL (≈ 47.8 µM)
[10]
  MIC: 12.5 µg/mL (≈ 47.8 µM)
[11]
  MIC: 0.8 µg/mL (≈ 3.06 µM)
[12]
  MIC: 0.4 µg/mL (≈ 1.53 µM)
[13]
  MIC: 0.8 µg/mL (≈ 3.06 µM)
[14]
  MIC: 0.8 µg/mL (≈ 3.06 µM)

## Cc1c(F)cc2c(=O)c(C(=O)O)cn3c2c1CC[C@@H]3C
[1]
  MIC: 0.006 µg/mL (≈ 0.0218 µM)
[2]
  MIC: 0.1 µg/mL (≈ 0.363 µM)
[3]
  MIC: 0.05 µg/mL (≈ 0.182 µM)
[4]
  MIC: 0.012 µg/mL (≈ 0.0436 µM)
[5]
  MIC: 1.6 µg/mL (≈ 5.81 µM)
[6]
  MIC: 0.4 µg/mL (≈ 1.45 µM)
[7]
  MIC: 0.05 µg/mL (≈ 0.182 µM)
[8]
  MIC: 0.8 µg/mL (≈ 2.91 µM)
[9]
  MIC: 0.8 µg/mL (≈ 2.91 µM)
[10]
  MIC: 3.1 µg/mL (≈ 11.3 µM)
[11]
  MIC: 0.025 µg/mL (≈ 0.0908 µM)
[12]
  MIC: 0.1 µg/mL (≈ 0.363 µM)
[13]
  MIC: 0.2 µg/mL (≈ 0.727 µM)
[14]
  MIC: 0.1 µg/mL (≈ 0.363 µM)

## Cc1c(F)cc2c(=O)c(C(=O)O)cn3c2c1CC[C@H]3C
[1]
  MIC: 0.4 µg/mL (≈ 1.45 µM)
[2]
  MIC: 6.2 µg/mL (≈ 22.5 µM)
[3]
  MIC: 3.1 µg/mL (≈ 11.3 µM)
[4]
  MIC: 1.6 µg/mL (≈ 5.81 µM)
[5]
  MIC: 12.5 µg/mL (≈ 45.4 µM)
[6]
  MIC: 12.5 µg/mL (≈ 45.4 µM)
[7]
  MIC: 6.2 µg/mL (≈ 22.5 µM)
[8]
  MIC: 12.5 µg/mL (≈ 45.4 µM)
[9]
  MIC: 12.5 µg/mL (≈ 45.4 µM)
[10]
  MIC: 12.5 µg/mL (≈ 45.4 µM)
[11]
  MIC: 3.1 µg/mL (≈ 11.3 µM)
[12]
  MIC: 3.1 µg/mL (≈ 11.3 µM)
[13]
  MIC: 3.1 µg/mL (≈ 11.3 µM)
[14]
  MIC: 6.2 µg/mL (≈ 22.5 µM)

## Cc1c(F)cc2c(=O)c(C(=O)O)cn3c2c1CCC3C (racemic) [IBAFLOXACIN]
[1]
  MIC: 0.006 µg/mL (≈ 0.0218 µM)
[2]
  MIC: 0.2 µg/mL (≈ 0.727 µM)
[3]
  MIC: 0.1 µg/mL (≈ 0.363 µM)
[4]
  MIC: 0.025 µg/mL (≈ 0.0908 µM)
[5]
  MIC: 0.8 µg/mL (≈ 2.91 µM)
[6]
  MIC: 0.8 µg/mL (≈ 2.91 µM)
[7]
  MIC: 0.1 µg/mL (≈ 0.363 µM)
[8]
  MIC: 0.8 µg/mL (≈ 2.91 µM)
[10]
  MIC: 6.2 µg/mL (≈ 22.5 µM)
[11]
  MIC: 0.05 µg/mL (≈ 0.182 µM)
[15]
  MIC: 0.8 µg/mL (≈ 2.91 µM)
[12]
  MIC: 0.2 µg/mL (≈ 0.727 µM)
[13]
  MIC: 0.4 µg/mL (≈ 1.45 µM)
[14]
  MIC: 0.2 µg/mL (≈ 0.727 µM)
